We go through six molecules from paper PMC9774329 (ACS Omega, 2022).

Holding throughout (type): cell-based, human
Assay [1] has as its system caspase-9 expression in HCT-116 cells. Briefly: Caspase-9 detection by ELISA in cell lysates. To be noted: HCT-116, 48 h treatment, 40 μg/mL. The essentials: (§1)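 HCT-116 cells were seeded at 50,000 cells/well in a CO2 incubator. After 24 h, at 70–80% confluence, cells received test compound at 40 μg/mL for 48 h; untreated cells served as controls. Cells were PBS-washed, detached with 0.35% trypsin and spun at 1000 rpm. Pellets were lysed 60 min and re-spun at 1000 rpm for 15 min. Lysates were assayed with human caspase-3 or caspase-9 ELISA kits, absorbance 620 nm.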

Assay [2] deals with caspase-3 expression in HCT-116 cells. Put plainly: Caspase-3 detection by ELISA in cell lysates. To be noted: HCT-116, 48 h treatment, 40 μg/mL. The essentials:
as §1

In assay [3] the test system is colon (HCT-116) cancer cells. Put plainly: Apoptosis confirmation by DAPI staining. Conditions: HCT-116, 48 h post-treatment. The essentials:
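Fixed HCT-116 cells were examined for apoptosis after 48 h compound exposure. Cells were fixed in 4% paraformaldehyde and stained in the dark with DAPI (1.0 μg/mL). Nuclear morphology was assessed by fluorescence confocal scanning microscopy.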

The next assay has as its system HCT-116 cell line. Briefly: MTT antiproliferative assay on colon cancer cells. Conditions: HCT-116, MTT, 48 h; compared to 3′-O-methyltaxifolin and quercetin. The procedure, abridged: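 HCT-116 cells were seeded at 20,000 cells/well in DMEM with FBS, L-glutamine, penicillin, streptomycin and selenium chloride at 37 °C in CO2. They were exposed to test compound at 5.0–40 μg/mL for 48 h, with untreated controls. MTT (5.0 mg/mL) was added for 4 h, then DMSO […], and OD was read at 570 nm. Done in triplicate.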
(Tetrazolium dyes change colour on reduction, which living cells bring about.)

With `COc1cc(O)c2c(c1)O[C@H](c1ccc(O)c(OC)c1)[C@@H](O)C2=O` [Compound 1, 7,3′-Di-O-methyltaxifolin], the “caspase-9 expression (ELISA, optical density)” value (shortened to “caspase-9 expression”) in assay [1] is recorded as “increase”. For the same molecule, in assay [2], the “caspase-3 expression (ELISA, optical density)” value (from here on “caspase-3 expression”) is listed as “increase”. For the same molecule, in assay [3], the “apoptosis induction (chromatin condensation, nuclear shrinkage) by DAPI staining” value (“apoptosis induction” for short) was “induced apoptosis”. In addition, the “reduction in the numbers of cancer cells” value in the assay on HCT-116 cell line was “significant reductions”.

As for `COc1cc([C@H]2Oc3cc(O)cc(O)c3C(=O)[C@@H]2O)ccc1O` [Compound 2, 3′-O-Methyltaxifolin], in assay [1], the “caspase-9 expression” value is recorded as “increase”. Also, in assay [2], the “caspase-3 expression” value is recorded as “increase”. Further, the “apoptosis induction” value in assay [3] was “induced apoptosis”.

For `COc1cc(O)c2c(c1)O[C@H](c1ccc(O)c(O)c1)[C@@H](O)C2=O` [Compound 3, 7-O-Methyltaxifolin], the “caspase-9 expression” value in assay [1] was “increase”. In addition, in assay [2], the “caspase-3 expression” value is listed as “increase”. In assay [3], the “apoptosis induction” value is on record as “induced apoptosis”. Moreover, the “reduction in the numbers of cancer cells” value in the assay on HCT-116 cell line is “significant reductions”.

As for `O=C1c2c(O)cc(O)cc2OC(c2ccc(O)c(O)c2)C1O` (stereo not shown) [Compound 4, Dihydroquercetin (taxifolin)], the “caspase-9 expression” value in assay [1] is listed as “increase”. Further, the “caspase-3 expression” value in assay [2] is recorded as “increase”. The “apoptosis induction” value in assay [3] is on record as “induced apoptosis”. In addition, the “reduction in the numbers of cancer cells” value in the assay on HCT-116 cell line is “significant reductions”.

Regarding `COc1c(-c2ccc(O)c(O)c2)oc2cc(O)cc(O)c2c1=O` [Compound 5, 3-O-Methylquercetin], the “caspase-9 expression” value in assay [1] is recorded as “increase”. Moreover, the “caspase-3 expression” value in assay [2] is on record as “increase”. Besides, the “apoptosis induction” value in assay [3] was “induced apoptosis”. The “reduction in the numbers of cancer cells” value in the assay with HCT-116 cell line is “significant reductions”.

`O=c1c(O)c(-c2ccc(O)c(O)c2)oc2cc(O)cc(O)c12` [Compound 6, Quercetin]: the “caspase-9 expression” value in assay [1] is reported as “increase”. In addition, the “caspase-3 expression” value in assay [2] was “increase”. The “apoptosis induction” value in assay [3] is “induced apoptosis”.
